ChEMBL document CHEMBL4422628, “Discovery of first-in-class thiazole-based dual FFA1/PPARδ agonists as potential anti-diabetic agents” (Eur J Med Chem, 2019)

Assays:
[1] = molecular target: T1, Peroxisome proliferator-activated receptor delta (Homo sapiens, UniProt Q03181); experiment: Transactivation of GAL4-fused human PPARdelta LBD expressed in HEK293 cells after 18 hrs by luciferase reporter gene assay; type: cell-based
T1 sequence (Q03181 whole entry): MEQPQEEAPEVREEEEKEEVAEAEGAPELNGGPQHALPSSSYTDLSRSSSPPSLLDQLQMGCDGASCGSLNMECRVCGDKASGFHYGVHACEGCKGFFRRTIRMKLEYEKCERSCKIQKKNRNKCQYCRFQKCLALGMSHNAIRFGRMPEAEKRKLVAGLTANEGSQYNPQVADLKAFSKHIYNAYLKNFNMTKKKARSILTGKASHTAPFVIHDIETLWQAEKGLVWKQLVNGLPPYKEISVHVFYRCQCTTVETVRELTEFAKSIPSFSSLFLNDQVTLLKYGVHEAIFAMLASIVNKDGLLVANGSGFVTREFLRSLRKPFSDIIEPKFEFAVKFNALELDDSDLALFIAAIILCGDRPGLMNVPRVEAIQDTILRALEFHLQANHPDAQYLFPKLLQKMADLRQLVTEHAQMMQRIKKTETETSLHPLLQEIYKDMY

[2] = molecular target: T2, Free fatty acid receptor 1 (Homo sapiens, UniProt O14842); experiment: Agonist activity at human FFA1 receptor expressed in CHO cells by Fluo 4-AM dye based FLIPR assay; type: cell-based
T2 sequence (O14842 whole entry): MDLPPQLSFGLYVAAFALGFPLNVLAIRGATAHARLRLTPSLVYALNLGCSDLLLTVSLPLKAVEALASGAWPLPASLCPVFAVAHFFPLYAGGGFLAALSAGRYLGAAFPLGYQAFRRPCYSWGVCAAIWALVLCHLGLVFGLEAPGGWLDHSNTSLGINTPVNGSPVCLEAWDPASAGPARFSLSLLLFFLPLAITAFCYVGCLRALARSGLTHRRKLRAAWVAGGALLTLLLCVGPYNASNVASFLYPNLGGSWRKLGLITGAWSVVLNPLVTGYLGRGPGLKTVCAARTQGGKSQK
Summary of the method: (§1)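 hFFA1-expressing CHO cells were loaded for 1 h at 37 °C with buffer containing 2.5 μg/mL Fluo 4-AM, 0.1% fatty acid-free BSA and 2.5 mmol/L probenecid. Compounds were added and calcium flux was read on FLIPR. Activity = (A–B)/(C–B)×100%, where A is the compound response, B the vehicle response and C the 10 μM γ-linolenic acid response.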

[3] = molecular target: T3, Peroxisome proliferator-activated receptor delta (Homo sapiens) (UniProt Q03181); experiment: Transactivation of GAL4-fused human PPARdelta LBD expressed in HEK293 cells assessed as activity percentage at 10 uM after 18 hrs by luciferase reporter gene assay relative to control; type: cell-based
T3 sequence (whole entry): T1 sequence (Q03181 whole entry)
Summary of the method: (§2)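 HepG2 or HEK293 cells were transfected with pBIND-PPARα, -δ or -γ (GAL4 fusion). Compounds at varying concentrations were incubated for 18 h. Cells were then lysed and firefly and renilla luciferase were read by dual-luciferase assay.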

[4] = molecular target: T2, Free fatty acid receptor 1; experiment: Agonist activity at human FFA1 receptor expressed in CHO cells assessed as activity percentage at 10 uM by Fluo 4-AM dye based FLIPR assay relative to control; type: cell-based; summary of the method: as §1
Mus musculus [5] = experiment: Antidiabetic activity in ob/ob mouse assessed as reduction in blood glucose AUC (0 to 120 mins) at 100 mg/kg, po administered as single dose pretreated for 30 mins followed by glucose-challenge by glucometric analysis relative to control; type: functional; design: scale not given: the % may be the effect or the level left
Summary of the method: (§3)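 Male ob/ob mice (six weeks old on arrival, acclimatized one week) were fasted 12 h and randomized (n = 6/group). Each received a single oral dose in 0.5% carboxymethyl cellulose vehicle, then 3 g/kg oral glucose 30 min later. Blood glucose was measured by glucometer at −30, 0, 15, 30, 60 and 120 min. Glucose AUC0-120min was calculated, mean ± SD.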

[6] = molecular target: T4, Peroxisome proliferator-activated receptor alpha (Homo sapiens, UniProt Q07869); experiment: Transactivation of GAL4-fused human PPARalpha LBD expressed in HEK293 cells after 18 hrs by luciferase reporter gene assay; type: cell-based; summary of the method: as §2
T4 sequence (Q07869 whole entry): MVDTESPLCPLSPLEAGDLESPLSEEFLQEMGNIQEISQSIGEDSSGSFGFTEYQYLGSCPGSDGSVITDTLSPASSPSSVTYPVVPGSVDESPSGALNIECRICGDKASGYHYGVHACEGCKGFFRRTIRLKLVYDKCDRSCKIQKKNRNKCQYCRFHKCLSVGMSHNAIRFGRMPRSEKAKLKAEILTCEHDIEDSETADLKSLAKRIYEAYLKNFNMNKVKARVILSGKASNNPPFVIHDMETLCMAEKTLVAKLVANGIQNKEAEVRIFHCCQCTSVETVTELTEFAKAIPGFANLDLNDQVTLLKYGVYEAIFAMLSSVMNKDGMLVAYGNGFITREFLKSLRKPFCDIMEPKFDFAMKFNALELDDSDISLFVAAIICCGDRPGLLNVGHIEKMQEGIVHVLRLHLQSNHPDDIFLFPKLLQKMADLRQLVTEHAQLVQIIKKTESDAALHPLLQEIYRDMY

Mus musculus [7] = experiment: Antidiabetic activity in ob/ob mouse assessed as reduction in blood glucose AUC (0 to 120 mins) at 30 mg/kg, po administered as single dose pretreated for 30 mins followed by glucose-challenge by glucometric analysis relative to control; type: functional; design: scale not given: the % may be the effect or the level left; summary of the method: as §3
[8] = Half life in Sprague-Dawley rat at 3 mg/kg, po by LC-MS/MS analysis; type: ADME, organism-based; conditions: in vivo
[9] = AUC (0 to 24 hrs) in Sprague-Dawley rat at 3 mg/kg, po by LC-MS/MS analysis; type: ADME, organism-based; design: dose 3 mg/kg, time < 24 hr, route oral; conditions: in vivo
Mus musculus [10] = experiment: Antidiabetic activity in ob/ob mouse assessed as change in blood glucose AUC (0 to 120 mins) at 10 mg/kg, po administered as single dose pretreated for 30 mins followed by glucose-challenge by glucometric analysis relative to control; type: functional; summary of the method: as §3
[11] = Clearance in Sprague-Dawley rat at 3 mg/kg, po by LC-MS/MS analysis; type: ADME, organism-based; conditions: in vivo
Mus musculus [12] = experiment: Antidiabetic activity in po dosed ob/ob mouse assessed as reduction in blood glucose AUC (0 to 120 mins) administered as single dose pretreated for 30 mins followed by glucose-challenge by glucometric analysis; type: functional, organism-based; summary of the method: as §3
[13] = Cmax in Sprague-Dawley rat at 3 mg/kg, po by LC-MS/MS analysis; type: ADME, organism-based; design: dose 3 mg/kg, route oral; conditions: in vivo
[14] = molecular target: T5, Peroxisome proliferator-activated receptor gamma (Homo sapiens, UniProt P37231); experiment: Transactivation of GAL4-fused human PPARgamma LBD expressed in HEK293 cells after 18 hrs by luciferase reporter gene assay; type: cell-based; summary of the method: as §2
T5 sequence (P37231 whole entry): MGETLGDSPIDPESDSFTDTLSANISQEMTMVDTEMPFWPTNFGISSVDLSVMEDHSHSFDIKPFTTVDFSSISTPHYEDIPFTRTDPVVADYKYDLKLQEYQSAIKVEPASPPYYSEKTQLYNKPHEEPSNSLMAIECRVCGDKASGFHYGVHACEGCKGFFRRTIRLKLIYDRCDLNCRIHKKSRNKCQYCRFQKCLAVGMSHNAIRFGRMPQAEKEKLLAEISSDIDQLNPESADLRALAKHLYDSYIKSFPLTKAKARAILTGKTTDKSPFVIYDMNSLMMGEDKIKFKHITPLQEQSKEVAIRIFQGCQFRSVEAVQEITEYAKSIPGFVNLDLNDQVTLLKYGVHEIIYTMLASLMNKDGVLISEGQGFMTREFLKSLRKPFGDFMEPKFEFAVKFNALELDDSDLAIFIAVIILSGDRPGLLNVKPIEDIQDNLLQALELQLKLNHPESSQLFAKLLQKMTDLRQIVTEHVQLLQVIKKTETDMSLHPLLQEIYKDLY

Mus musculus [15] = experiment: Antidiabetic activity in ob/ob mouse assessed as reduction in blood glucose AUC (0 to 120 mins) at 40 mg/kg, po administered as single dose pretreated for 30 mins followed by glucose-challenge by glucometric analysis relative to control; type: functional; design: scale not given: the % may be the effect or the level left; summary of the method: as §3

Row | Compound | EC50 [1] [nM] | EC50 [2] [nM] | Activity [3] [%] | Activity [4] [%] | other results
1 | Cc1nc(-c2ccccc2)sc1COc1ccc2c(c1)OCC2CC(=O)O (stereo not drawn) | 863 | 102 |  |  | 
2 | Cc1nc(-c2ccc(C(F)(F)F)cc2)sc1COc1ccc2c(c1)OCC2CC(=O)O (stereo not drawn) | 175 | 113 |  |  | 
3 | Cc1nc(-c2ccccc2)oc1COc1ccc(OCC(=O)O)c(F)c1 | 2660 | 1350 |  |  | 
4 | O=C(O)COc1ccc(OCc2nc(-c3ccccc3)cs2)cc1F | > 10000 | > 10000 | 11 | 15 | 
5 | Cc1cccc(-c2nc(C)c(COc3ccc(OCC(=O)O)c(F)c3)s2)c1 | 1160 | 247 |  |  | 
6 | [2H]C([2H])(Cc1ccc(OCc2sc(-c3ccc(C(F)(F)F)cc3)nc2C)cc1)C(=O)O | 376 | 325 |  |  | 
7 | Cc1ccc(-c2nc(C)c(COc3ccc4c(c3)OCC4CC(=O)O)s2)cc1 (stereo not drawn) | 218 | 94 |  |  | 
8 | Cc1nc(-c2ccccc2)sc1COc1ccc(OCC(=O)O)c(F)c1 | 1320 | 374 |  |  | 
9 | Cc1cc(OCc2ncc(-c3ccccc3)o2)ccc1OCC(=O)O | > 10000 | > 10000 | 12 | 2 | 
10 | Cc1nc(-c2ccccc2)sc1COc1ccc(S(=O)(=O)CC(=O)O)cc1 | > 10000 | 370 |  |  | 
11 | O=C(O)COc1ccc(OCc2nnc(-c3ccccc3)o2)cc1F | > 10000 | > 10000 | 3 | 6 | 
12 | Cc1ccc(-c2nc(C)c(COc3ccc(OCC(=O)O)c(F)c3)s2)cc1 | 564 | 156 |  |  | 
13 | Cc1cc(OCc2csc(-c3ccccc3)n2)ccc1OCC(=O)O | > 10000 | > 10000 | 35 | 5 | 
14 | Cc1cc(OCc2nnc(-c3ccccc3)s2)ccc1OCC(=O)O | > 10000 | > 10000 | 9 | 1 | 
15 | Cc1cc(OCc2sc(-c3ccccc3)nc2C)ccc1OCC(=O)O | 1650 | > 10000 |  | 13 | 
16 | Cc1nc(-c2ccc(F)cc2)sc1COc1ccc(OCC(=O)O)c(F)c1 | 729 | 112 |  |  | 
17 | Cc1sc(-c2ccccc2)nc1CNc1ccc(OCC(=O)O)c(F)c1 | > 10000 | > 10000 | 12 | 42 | 

Row | Compound | EC50 [1] [nM] | EC50 [2] [nM] | Activity [3] [%] | Activity [4] [%] | other results
18 | Cc1nc(-c2cccc(F)c2)sc1COc1ccc(OCC(=O)O)c(F)c1 | 780 | 185 |  |  | 
19 | COc1ccc(-c2nc(C)c(COc3ccc4c(c3)OCC4CC(=O)O)s2)cc1 (stereo not drawn) | 920 | 156 |  |  | 
20 | O=C(O)COc1ccc(OCc2nnc(-c3ccccc3)s2)cc1F | > 10000 | > 10000 | 4 | 19 | 
21 | Cc1nc(-c2ccc(C(F)(F)F)cc2)sc1COc1ccc(OCC(=O)O)c(F)c1 | 436 | 149 |  |  | 
22 | O=C(O)COc1ccc(OCc2ncc(-c3ccccc3)s2)cc1F | > 10000 | > 10000 | 23 | 31 | 
23 | Cc1sc(-c2ccccc2)nc1COc1ccc(OCC(=O)O)c(F)c1 | > 10000 | > 10000 | 31 | 37 | 
24 | Cc1nc(-c2ccc(F)cc2)sc1COc1ccc2c(c1)OCC2CC(=O)O (stereo not drawn) | 306 | 79 |  |  | 
25 | Cc1cc(OCc2sc(-c3ccc(C(F)(F)F)cc3)nc2C)ccc1OCC(=O)O | 315 | > 10000 |  |  | 
26 | [2H]C([2H])(Cc1ccc(OCc2sc(-c3ccc(F)cc3)nc2C)cc1)C(=O)O | 529 | 251 |  |  | 
27 | O=C(O)COc1ccc(OCc2csc(-c3ccccc3)n2)cc1F | > 10000 | > 10000 | 20 | 23 | 
28 | Cc1nc(-c2ccc(Cl)cc2)sc1COc1ccc2c(c1)OCC2CC(=O)O (stereo not drawn) | 264 | 105 |  |  | 
29 | Cc1nc(-c2ccc(C(F)(F)F)cc2)sc1COc1ccc2c(c1)OC[C@H]2CC(=O)O | 102 | 68 |  |  | Activity (Mus musculus [5]): 10.9%; EC50 [6]: > 10000 nM; Activity (Mus musculus [7]): 6.1%; half-life [8]: 4.31 h; AUC(0-t) at 24 h [9]: 95600 ng·h/mL; Activity (Mus musculus [10]): 1.1%; CL/F [11]: 0.279 mL/min/kg; Activity (Mus musculus [12]): Dose-dependent effect; Cmax [13]: 9450 ng/mL; EC50 [14]: > 10000 nM
30 | Cc1cc(OCCCS(C)(=O)=O)cc(C)c1-c1cccc(COc2ccc3c(c2)OC[C@H]3CC(=O)O)c1 |  |  |  |  | Activity (Mus musculus [15]): 15.7%
31 | Cc1nc(-c2ccc(F)cc2)sc1COc1ccc(S(=O)(=O)CC(=O)O)cc1 | > 10000 | 253 |  |  | 
32 | [2H]C([2H])(Cc1ccc(OCc2sc(-c3ccccc3)nc2C)cc1)C(=O)O | 972 | 590 |  |  | 
33 | O=C(O)COc1ccc(OCc2ncc(-c3ccccc3)o2)cc1F | > 10000 | > 10000 | 8 | 2 | 
